Experimental data pooled from the literature.
Each line is one published result; the experiments were not run side by side.
TPR: Trypanothione reductase (TPR, Trypanosoma cruzi, UniProt P28593)
BCHE: Cholinesterase (BCHE, Homo sapiens, UniProt P06276)

| Compound | target | test | conditions | measurement | value |
| --- | --- | --- | --- | --- | --- |
| OC[C@H]1O[C@H]([S-])[C@H](O)[C@@H](O)[C@@H]1O.[Au+] | Tyrosine-protein phosphatase non-receptor type 12 (PTPN12, Homo sapiens, UniProt Q05209) | enzyme activity, inhibitor, fluorescence |  | IC50 | 8 µM |
| c1ccc2c(c1)CCc1ccccc1C2OCCN1CCNCC1 | TPR | enzyme activity, inhibitor, absorbance |  | IC50 | 51.5 µM |
| C=CCn1c2cc(OC(=O)CCCCN3CCN(Cc4cccc(C)c4)CC3)ccc2c2ccnc(C)c21 | BCHE | enzyme activity, inhibitor, Ellman |  | IC50 | 0.251 µM |
| CSCC[C@H](NC(=O)[C@H](CCC(N)=O)NC(=O)[C@H](C)NC(=O)[C@H](CO)NC(=O)[C@@H](N)CO)C(=O)N[C@@H](CC(N)=O)C(=O)N[C@@H](CC(C)C)C(=O)N[C@@H](CC(N)=O)C(=O)N[C@H](C(=O)N[C@@H](Cc1ccccc1)C(=O)N[C@@H](CC(C)C)C(=O)N[C@@H](CC(N)=O)C(=O)O)[C@@H](C)O | 1-deoxy-D-xylulose 5-phosphate reductoisomerase (Escherichia coli K-12, UniProt P45568) | enzyme activity, inhibitor, absorbance | with preincubation | IC50 | 266 µM |
| [O-]/[N+](=C\c1ccc2cccc(O)c2n1)Cc1ccccc1 | BCHE | enzyme activity, inhibitor | pH 7 | Ki | 4.3 nM |
| Nc1c2c(nc3ccccc13)CCCC2 | Ribosyldihydronicotinamide dehydrogenase [quinone] (NQO2, Homo sapiens, UniProt P16083) | enzyme activity, inhibitor, absorbance |  | IC50 | 3 µM |
| Cc1cc(O)cc(C)c1C[C@H](N)C(=O)N[C@H](C)C(=O)N[C@@H](Cc1ccccc1)C(=O)N[C@@H](CCCN)C(N)=O | Mu-type opioid receptor (OPRM1, Cavia porcellus, UniProt P97266) | ligand displacement, radioligand | cell membranes | Ki | 0.033 nM |
| CC(C)C(Nc1nc(Cl)nc2c1ncn2[C@H]1[C@H](O)[C@H](O)[C@]2(CO)C[C@H]12)C(C)C | Muscarinic acetylcholine receptor M5 (CHRM5, Homo sapiens, UniProt P08912) | ligand displacement, radioligand |  | Ki | > 6300 nM |
| c1ccc(CCCN2CCN(CCOC(c3ccccc3)c3ccccc3)CC2)cc1 | TPR | enzyme activity, inhibitor, absorbance |  | IC50 | 10.9 µM |
| C[C@H]1COC2=C1C(=O)C(=O)c1c2ccc2c1CCCC2(C)C | BCHE | enzyme activity, inhibitor |  | Ki | > 100000 nM |
| Cc1cc(C)c2[nH]c(=O)c(CN(CCO)C(=S)Nc3ccc(O)cc3)cc2c1 | Beta-glucuronidase (uidA, Escherichia coli, UniProt P05804) | enzyme activity, inhibitor |  | EC50 | 4.5 µM |
| C[C@H](NC(=O)Cc1ccccc1)C(=O)N[C@H](Cc1c[nH]c2ccccc12)C(=O)NCCc1ccccc1 | Bombesin receptor subtype-3 (Brs3, Mus musculus, UniProt O54798) | calcium signal, agonist, fluorescence |  | EC50 | 0.0333 µM |
| C[C@H](N)Cn1ncc2ccc3c(c21)CCCO3 | Serotonin 4 (5-HT4) receptor (Sus scrofa, UniProt Q6Q253) | ligand displacement, radioligand |  | IC50 | 30.3 µM |
| O=C(O)c1ccccc1-c1c2cc(Br)c(=O)cc-2oc2[c]([Hg+])c(O)c(Br)cc12 | Proteinase K (PROK, Engyodontium album, UniProt P06873) | binding, ITC |  | Kd | ~3000 µM |
| Cn1cc(-c2cccc(N3CCc4c(sc5c4CC(C)(C)C5)C3=O)c2CO)cc(Nc2ccncn2)c1=O | Tyrosine-protein kinase Fgr (FGR, Homo sapiens, UniProt P09769) | enzyme activity, inhibitor, FRET |  | Ki | > 1110 nM |
